Data taken from ChEMBL document CHEMBL2176986, “Selective and potent urea inhibitors of cryptosporidium parvum inosine 5'-monophosphate dehydrogenase” (J Med Chem, 2012).
pEC50, pIC50: −log10 of the molar value.

What was measured:
[1] = system: Toxoplasma gondii; assay: Toxicity against wild type Toxoplasma gondii expressing yellow fluorescent protein infected in human TERT immobilized human foreskin fibroblasts assessed as parasite growth inhibition for 6 to 7 days by fluorescence based assay; type: organism-based
Outline: (§1)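 Parasite lines carrying yellow fluorescent protein were grown on hTERT-immortalized human foreskin fibroblasts. One line depends on C. parvum IMPDH (Toxo/CpIMPDH). The other is wild-type strain RH, which has its own eukaryotic IMPDH. Growth inhibition was taken on a day within exponential growth.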

[2] = system: Toxoplasma gondii; assay: Antiparasitic activity against Toxoplasma gondii expressing Cryptosporidium parvum IMPDH and co-expressing yellow fluorescent protein infected to human TERT immobilized human foreskin fibroblasts assessed as parasite growth inhibition for 6 to 7 days by fluorescence based assay; type: functional, organism-based
Outline: as §1, with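 “IMPDH. Fluorescence (Ex 485, Em 530) was read daily for 6-7 days.” for “IMPDH.”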

[3] = target: T1, Inosine-5'-monophosphate dehydrogenase (Cryptosporidium parvum, UniProt Q8T6T2); assay: Inhibition of Cryptosporidium parvum recombinant IMPDH expressed in Escherichia coli assessed as production of NADH incubated for 5 mins by fluorescence based assay
T1 sequence (Q8T6T2 whole entry): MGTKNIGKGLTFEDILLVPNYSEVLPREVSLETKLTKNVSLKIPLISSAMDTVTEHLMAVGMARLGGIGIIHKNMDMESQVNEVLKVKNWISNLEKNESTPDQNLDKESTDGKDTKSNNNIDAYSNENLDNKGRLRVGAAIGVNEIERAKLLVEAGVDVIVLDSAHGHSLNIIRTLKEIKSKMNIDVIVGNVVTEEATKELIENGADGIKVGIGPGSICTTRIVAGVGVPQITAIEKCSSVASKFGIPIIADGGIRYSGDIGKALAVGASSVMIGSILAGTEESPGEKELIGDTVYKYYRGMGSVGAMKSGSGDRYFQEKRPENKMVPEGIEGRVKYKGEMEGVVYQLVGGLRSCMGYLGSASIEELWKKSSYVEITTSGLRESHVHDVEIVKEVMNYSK
Outline: (§2)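 Recombinant CpIMPDH purified from E. coli, 10 nM, preincubated with inhibitor 5 min at room temperature before substrates added. NADH formation followed by fluorescence. Line 3 also includes 0.05% fatty-acid-free BSA.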

[4] = target: T1, Inosine-5'-monophosphate dehydrogenase; assay: Inhibition of Cryptosporidium parvum recombinant IMPDH expressed in Escherichia coli assessed as production of NADH in presence of 0.05% fatty acid free BSA incubated for 5 mins by fluorescence based assay; outline: as §2
[5] = system: Toxoplasma gondii; assay: Selectivity ratio of EC50 of wild type Toxoplasma gondii to EC50 of Toxoplasma gondii expressing Cryptosporidium parvum IMPDH
Outline: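 Selectivity is the EC50 against wild-type RH T. gondii divided by the EC50 against the CpIMPDH-dependent strain. Both were measured by daily YFP fluorescence of parasites on hTERT human foreskin fibroblasts over 6-7 days, with inhibition taken in exponential growth.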

[6] = target: Inosine-5'-monophosphate dehydrogenase 2 (Homo sapiens, UniProt P12268); assay: Inhibition of human IMPDH 2
[7] = system: Plasma; assay: Half life in mouse plasma; type: ADME, cell-free
[8] = system: Liver; assay: Half life in mouse liver microsomes; type: ADME, Microsome

Row | Compound | pEC50 [1] | pEC50 [2] | pIC50 [3] | pIC50 [4] | Ratio EC50 [5] | pIC50 [6] | t1/2 [7] [h] | t1/2 [8] [h]
1 | C/C(=N\O)c1cccc(C(C)(C)NC(=O)Nc2ccc3ccccc3c2)c1 | 5.30 | 7.10 | 9.00 | 8.64 | 63 | – | – | –
2 | CC(=O)c1cccc(CNC(=O)Nc2ccc(Cl)cc2)c1 | 5.15 | 4.96 | 5.30 | – | 0.6 | – | – | –
3 | C=C(C)c1cccc(C(C)(C)NC(=O)Nc2cnc3ccccc3c2)c1 | 5.70 | 5.96 | 7.15 | 6.51 | 2.3 | ≤ 5.30 | – | –
4 | CC(=O)c1cccc(C(C)(C)NC(=O)Oc2ccc(Cl)cc2)c1 | – | – | < 5.30 | – | – | – | – | –
5 | CC(C)(NC(=O)Nc1ccc(Cl)cc1)c1ccc(-c2ccccc2)cc1 | – | – | < 5.30 | – | – | – | – | –
6 | C=C(C)c1cccc(C(C)(C)NC(=O)Nc2ccc(Cl)cc2)c1 | < 4.60 | 6.74 | 7.70 | 7.43 | >140 | ≤ 5.30 | – | –
7 | CC(=O)c1cccc(C(C)(C)NC(=O)Cc2ccc(Cl)cc2)c1 | – | – | < 5.30 | – | – | – | – | –
8 | CC(=O)c1cccc(C(C)(C)NC(=O)Nc2ccc(Cl)c(C(F)(F)F)c2)c1 | 5.49 | 6.70 | 8.05 | 7.70 | 16 | – | – | –
9 | C=C(C)c1cccc(C(C)(C)NC(=O)Nc2ccc(Cl)c(C(=O)N(C)C)c2)c1 | 5.05 | 7.05 | 8.10 | 7.93 | 100 | ≤ 5.30 | – | –
10 | CC(C)c1cccc(C(C)(C)NC(=O)Nc2ccc3ccccc3c2)c1 | – | – | < 5.30 | – | – | – | – | –
11 | CC(C)(NC(=O)Nc1ccc2[nH]c(=O)[nH]c2c1)c1ccccc1 | – | – | < 5.30 | – | – | – | – | –
12 | C=C(C)c1cccc(C(C)(C)NC(=O)Nc2ccc(C(C)(C)C)cc2)c1 | 4.70 | 5.14 | < 5.30 | – | 3 | ≤ 5.30 | – | –
13 | C/C(=N\O)c1cccc(C(C)(C)NC(=O)Nc2ccc3cccnc3c2)c1 | 4.85 | 7.24 | 9.05 | 8.92 | 230 | – | > 2 | 0.75
14 | C=C(C)c1cccc(C(C)(C)NC(=O)Nc2ccc(Cl)c(OC)c2)c1 | 5.64 | 7.74 | 8.89 | 8.30 | 127 | ≤ 5.30 | – | –
15 | C=C(C)c1cccc(C(C)(C)NC(=O)Nc2ccc(Br)cc2)c1 | < 4.60 | 6.70 | 8.00 | 7.70 | >120 | ≤ 5.30 | – | –
16 | C=C(C)c1cccc(C(C)(C)NC(=O)Nc2ccc(Cl)c(C(=O)NC)c2)c1 | 4.72 | 6.74 | 8.15 | 7.85 | 100 | ≤ 5.30 | – | –
17 | C=C(C)c1cccc(C(C)(C)NC(=O)Nc2ccc3[nH]c(=O)[nH]c3c2)c1 | – | – | 6.47 | – | – | < 5.30 | – | –
18 | C=C(C)c1cccc(C(C)(C)NC(=O)Nc2cccc3ccccc23)c1 | – | – | < 5.30 | – | – | ≤ 5.30 | – | –
19 | CC(=O)c1cccc(C(C)(C)NC(=O)Nc2ccc(Cl)cc2)c1 | – | – | 7.41 | 7.19 | – | – | – | –
20 | C/C(=N\O)c1cccc(C(C)(C)NC(=O)Nc2ccc(Cl)c(C(N)=O)c2)c1 | < 4.60 | 5.72 | – | 8.22 | >12 | – | > 2 | 3.17
21 | CC(=O)c1cccc(C(C)NC(=O)Nc2ccc(Cl)cc2)c1 (stereo not given) | 5.10 | 5.64 | 7.15 | 6.96 | – | – | – | –
22 | C=C(C)c1cccc(C(C)(C)NC(=O)Nc2ccc3ncccc3c2)c1 | 5.12 | 7.70 | 8.74 | 8.40 | – | ≤ 5.30 | – | –
23 | C/C(=N\O)c1cccc(C(C)(C)NC(=O)Nc2ccc(Cl)c(C(F)(F)F)c2)c1 | – | 8.00 | 9.00 | 8.40 | – | – | – | 1.47

Row | Compound | pEC50 [1] | pEC50 [2] | pIC50 [3] | pIC50 [4] | Ratio EC50 [5] | pIC50 [6] | t1/2 [7] [h] | t1/2 [8] [h]
24 | CC(=O)c1cccc(C(C)(C)NC(=O)Nc2ccc(Cl)c(C(N)=O)c2)c1 | < 4.60 | 6.42 | 7.27 | 7.28 | >66 | – | > 2 | > 11.7
25 | C=C(C)c1cccc(C(C)(C)NC(=O)Nc2ccc3ccccc3c2)c1 | < 4.60 | 6.70 | 8.68 | 7.40 | >120 | ≤ 5.30 | – | –
26 | C=C(C)c1cccc(C(C)(C)NC(=O)Nc2ccccc2Cl)c1 | – | – | < 5.30 | – | – | ≤ 5.30 | – | –
27 | C=C(C)c1cccc(C(C)(C)NC(=O)Nc2ccc(Cl)c(C(N)=O)c2)c1 | 4.82 | 6.64 | 8.64 | 8.52 | 65 | ≤ 5.30 | > 2 | 0.417
28 | CO/N=C(\C)c1cccc(C(C)(C)NC(=O)Nc2ccc(Cl)c(C(N)=O)c2)c1 | < 4.60 | 6.70 | 8.30 | 8.30 | >120 | – | – | –
29 | C=C(C)c1cccc(C(C)(C)NC(=O)Nc2ccccc2)c1 | 5.22 | 6.11 | 6.60 | 6.39 | 8 | ≤ 5.30 | – | –
30 | CC(=O)c1cccc(C(C)(C)OC(=O)Nc2ccc(Cl)cc2)c1 | – | – | 7.05 | 6.92 | – | – | – | –
31 | C=C(C)c1cccc(C(C)(C)NC(=O)Nc2ccc(Cl)c(C(F)(F)F)c2)c1 | – | – | 8.40 | 7.70 | – | ≤ 5.30 | – | –
32 | C=C(C)c1cccc(C(C)(C)NC(=O)Nc2ccc(Cl)c(Cl)c2)c1 | 5.40 | 6.66 | 8.22 | 7.30 | 20 | ≤ 5.30 | – | –
33 | C=C(C)c1cccc(C(C)(C)NC(=O)Nc2cccc(Cl)c2)c1 | 6.40 | 6.42 | 7.15 | 6.48 | 1 | ≤ 5.30 | – | –
34 | CC(O)c1cccc(C(C)(C)NC(=O)Nc2ccc(Cl)cc2)c1 (stereo not given) | 4.72 | 6.05 | 7.10 | 6.92 | – | – | – | –
35 | CO/N=C(\C)c1cccc(C(C)(C)NC(=O)Nc2ccc(Cl)c(C(F)(F)F)c2)c1 | 5.85 | 7.80 | 8.30 | 7.74 | 86 | – | – | 0.55
36 | CO/N=C(\C)c1cccc(C(C)(C)NC(=O)Nc2ccc3ccccc3c2)c1 | – | 7.89 | 8.80 | 7.89 | – | – | – | –
37 | NC(=O)c1cc(NC(=O)NC2(c3cccc(-c4ccccc4)c3)CC2)ccc1Cl | 5.05 | 6.22 | 7.40 | 7.05 | 15 | – | – | –
38 | CC(C)(NC(=O)Nc1ccc(Cl)c(C(N)=O)c1)c1cccc(-c2ccccc2)c1 | 5.22 | 6.68 | 8.40 | 7.85 | – | – | – | –
39 | C=C(C)c1cccc(C(C)(C)NC(=O)Nc2ccc3cccnc3c2)c1 | 5.52 | > 6.70 | 9.10 | 8.22 | >15 | ≤ 5.30 | > 2 | 0.0983
40 | C/C(=N\O)c1cccc(C(C)(C)NC(=O)Nc2ccc(Cl)c([N+](=O)[O-])c2)c1 | – | 8.22 | 9.18 | 8.70 | – | – | – | 0.183
41 | C=C(C)c1cccc(C(C)(C)NC(=O)Nc2ccc(OC)cc2)c1 | – | – | 8.05 | 7.68 | – | ≤ 5.30 | – | –
42 | C=C(C)c1cccc(C(C)(C)NC(=O)Nc2ccc3c(c2)OCCO3)c1 | 5.10 | 6.70 | 8.14 | 6.96 | 50 | ≤ 5.30 | – | –
43 | C=C(C)c1cccc(C(C)(C)NC(=O)N(C)c2ccc(Cl)cc2)c1 | – | – | 6.05 | 5.30 | – | – | – | –
44 | C=C(C)c1cccc(C(C)(C)NC(=O)Nc2ccc3ccccc3n2)c1 | 5.52 | 5.47 | 6.60 | 5.96 | 0.9 | ≤ 5.30 | – | –
45 | C/C(=N\OCCN)c1cccc(C(C)(C)NC(=O)Nc2ccc(Cl)c([N+](=O)[O-])c2)c1 | 5.00 | 6.29 | 7.70 | 7.62 | 20 | – | – | 2.02
